Reference: ChEMBL document CHEMBL1140997 (Bioorg Med Chem, 2009)
pIC50: −log10 of the molar value.

Key:
[1] = Inhibition of TNFalpha induced NF-kappaB activation in human 293 cells after 24 hrs by luciferase reporter gene assay; format: cell-based; details: HEK293, 24 h
In short: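 Cells incubated 24 h with TNFα (20 ng/ml) and test compounds, PBS-washed, lysed 10 min, luciferase read. Screen at 20 µg/ml; active compounds then run as dose-response in duplicate. Values are % of TNFα-treated control; IC50 from five serial dilutions, mean of two experiments.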

[2] = target: Prostaglandin G/H synthase 1 (Homo sapiens, UniProt P23219); experiment: Inhibition of COX1
Chain of Prostaglandin G/H synthase 1 (P23219 whole entry): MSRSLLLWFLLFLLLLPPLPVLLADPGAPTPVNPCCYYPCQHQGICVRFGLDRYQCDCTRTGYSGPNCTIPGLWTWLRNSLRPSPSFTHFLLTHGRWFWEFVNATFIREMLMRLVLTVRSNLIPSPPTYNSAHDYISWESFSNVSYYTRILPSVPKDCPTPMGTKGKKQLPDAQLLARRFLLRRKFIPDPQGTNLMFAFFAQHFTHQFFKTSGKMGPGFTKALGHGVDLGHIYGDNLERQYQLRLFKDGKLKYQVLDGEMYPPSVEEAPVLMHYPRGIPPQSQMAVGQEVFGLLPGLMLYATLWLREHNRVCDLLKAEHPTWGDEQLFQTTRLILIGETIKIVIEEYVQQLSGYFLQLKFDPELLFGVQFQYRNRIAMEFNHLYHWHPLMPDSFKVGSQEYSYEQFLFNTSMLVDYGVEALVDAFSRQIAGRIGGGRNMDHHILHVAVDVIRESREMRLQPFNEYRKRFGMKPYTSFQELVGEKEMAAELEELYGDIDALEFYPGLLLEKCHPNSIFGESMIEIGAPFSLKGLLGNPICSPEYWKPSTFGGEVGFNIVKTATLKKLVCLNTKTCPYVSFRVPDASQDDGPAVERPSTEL
In short: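 Reaction in 100 mM Tris-HCl pH 8.0 containing 1 µM heme, 500 µM phenol and 300 µM epinephrine, with enough COX-1 to make 150 ng/ml PGE2. Started with arachidonic acid (10 µM final), 10 min at room temperature, stopped into indomethacin. PGE2 measured by ELISA against a PGE2 standard curve. Values are % of solvent control; IC50 from four serial dilutions, mean of two experiments.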

[3] = target: T1, Prostaglandin G/H synthase 2 (Homo sapiens, UniProt P35354); experiment: Inhibition of COX2
T1 sequence (P35354 whole entry): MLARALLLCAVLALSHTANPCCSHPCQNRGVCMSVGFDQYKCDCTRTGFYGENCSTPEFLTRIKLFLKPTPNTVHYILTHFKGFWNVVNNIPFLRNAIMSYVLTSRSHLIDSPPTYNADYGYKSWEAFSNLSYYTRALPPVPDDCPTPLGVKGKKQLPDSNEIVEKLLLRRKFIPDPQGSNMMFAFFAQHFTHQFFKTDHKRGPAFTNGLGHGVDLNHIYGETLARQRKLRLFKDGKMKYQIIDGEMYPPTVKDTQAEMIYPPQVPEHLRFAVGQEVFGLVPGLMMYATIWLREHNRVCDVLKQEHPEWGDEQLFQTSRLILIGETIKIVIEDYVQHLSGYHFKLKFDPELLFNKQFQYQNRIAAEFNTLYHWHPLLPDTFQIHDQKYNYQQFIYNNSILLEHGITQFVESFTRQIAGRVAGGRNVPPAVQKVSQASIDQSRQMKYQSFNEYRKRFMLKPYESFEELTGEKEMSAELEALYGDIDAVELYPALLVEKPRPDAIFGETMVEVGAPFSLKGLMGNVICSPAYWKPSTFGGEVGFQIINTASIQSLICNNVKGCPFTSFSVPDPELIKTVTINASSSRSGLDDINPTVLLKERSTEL

SMILES | pIC50 [1] | pIC50 [2] | pIC50 [3]
COc1cc(/C=C/c2ccc(F)cc2)cc(OC)c1 | 4.43 |  | 
COc1cc(/C=C/c2ccc([N+](=O)[O-])cc2)cc(OC)c1 |  | 5.00 | 5.23
COc1ccc(/C=C/c2ccc(O)c(O)c2)cc1 | 4.91 |  | 
COc1ccc(/C=C/c2ccc(OC)c(OC)c2)cc1 | 4.28 |  | 
Oc1ccc(/C=C/c2ccc(O)c(O)c2)cc1 | 4.90 |  | 
COc1cc(/C=C(/c2ccc(F)cc2)C(F)(F)F)cc(OC)c1 | 4.41 | 5.52 | 
CC/C(=C\c1ccc(C(F)(F)F)cc1)c1cc(O)cc(O)c1 |  | 6.00 | 
C/C(=C\c1ccc(O)c(O)c1)c1ccc(Cl)cc1 | 4.43 |  | 
Oc1cc(O)cc(/C=C/c2ccc(F)cc2)c1 | 4.28 | 4.29 | 
COc1ccc(/C=C/c2cccc(F)c2)cc1OC | 4.41 | 5.49 | 
Oc1ccc(/C=C/c2cccc(F)c2)cc1O | 4.99 | 4.94 | 
C/C(=C\c1cc(O)cc(O)c1)c1cccc(F)c1 |  | 5.31 | 5.60
CC/C(=C\c1ccc(N(C)C)cc1)c1cc(O)cc(O)c1 |  | 5.13 | 5.66
CC/C(=C\c1cc(OC)cc(OC)c1)c1ccc(OC)c(OC)c1 | 4.57 |  | 
CC/C(=C\c1cc(O)cc(O)c1)c1ccc(Cl)cc1 | 4.42 | 4.94 | 
CC/C(=C\c1cc(O)cc(O)c1)c1cccc(F)c1 | 4.59 | 5.46 | 4.75
CC/C(=C\c1cc(O)cc(O)c1)c1ccc(N(C)C)cc1 |  | 4.52 | 4.83
COc1cc(/C=C/c2ccc3ccccc3c2)cc(OC)c1 | 4.73 |  | 
COc1cccc(/C=C/c2ccc(OC)c(OC)c2)c1 | 4.76 |  | 

SMILES | pIC50 [1] | pIC50 [2] | pIC50 [3]
Oc1ccc(/C=C/c2ccc(F)cc2)cc1O | 4.75 |  | 
COc1ccc(/C=C/c2ccc(N(C)C)cc2)cc1OC | 4.46 |  | 
C/C(=C\c1cc(O)cc(O)c1)c1ccc(O)cc1 |  | 5.72 | 5.80
C/C(=C\c1cc(O)cc(O)c1)c1ccc(C(F)(F)F)cc1 | 4.47 | 6.01 | 
Oc1ccc(/C=C/c2ccc(C(F)(F)F)cc2)cc1O | 4.83 |  | 
Oc1ccc(/C=C/c2ccc3ccccc3c2)cc1O | 5.16 |  | 
COc1ccc(/C(=C/c2cc(OC)cc(OC)c2)C(F)(F)F)cc1 | 4.42 |  | 
COc1ccc(/C=C(/c2cc(OC)cc(OC)c2)C(F)(F)F)cc1 |  | 5.11 | 
COc1ccc(/C(C)=C/c2cc(O)cc(O)c2)cc1 | 4.45 | 4.91 | 4.80
COc1ccc(/C(C)=C/c2cc(OC)cc(OC)c2)cc1 | 4.57 |  | 
COc1ccc(/C(C)=C/c2ccc3ccccc3c2)cc1 | 4.32 |  | 
COc1ccc(/C(C)=C/c2cc(O)cc(O)c2)cc1OC | 4.88 | 4.94 | 
C/C(=C\c1cc(O)cc(O)c1)c1ccc(Cl)cc1 | 4.41 | 5.28 | 
C/C(=C\c1ccc(C(F)(F)F)cc1)c1ccc(O)c(O)c1 |  |  | 5.76
C/C(=C\c1ccc2ccccc2c1)c1cc(O)cc(O)c1 | 4.37 |  | 
Oc1cc(O)cc(/C=C/c2ccc3ccccc3c2)c1 |  | 4.74 | 
C/C(=C\c1ccc(C(F)(F)F)cc1)c1cc(O)cc(O)c1 |  | 4.96 | 
CC/C(=C\c1cccc(F)c1)c1cc(O)cc(O)c1 |  | 5.27 | 
C/C(=C\c1ccc(N(C)C)cc1)c1cc(O)cc(O)c1 |  | 4.97 | 5.76

SMILES | pIC50 [1] | pIC50 [2] | pIC50 [3]
COc1cc(/C=C(/c2cccc(C(F)(F)F)c2)C(F)(F)F)cc(OC)c1 | 4.50 |  | 
COc1ccc(/C=C(/c2cccc(C(F)(F)F)c2)C(F)(F)F)cc1OC | 4.59 |  | 
Oc1cc(O)cc(/C=C/c2cccc(F)c2)c1 |  | 4.78 | 6.09
Oc1cc(O)cc(/C=C/c2ccc(C(F)(F)F)cc2)c1 | 4.89 | 4.53 | 
O=[N+]([O-])c1ccc(/C=C/c2cc(O)cc(O)c2)cc1 |  | 5.66 | 4.50
CN(C)c1ccc(/C=C/c2cc(O)cc(O)c2)cc1 |  | 4.75 | 
C/C(=C\c1ccc(C(F)(F)F)cc1)c1ccc(O)cc1 |  | 4.44 | 6.33
C/C(=C\c1ccc(O)cc1)c1cc(O)cc(O)c1 | 4.58 | 5.72 | 5.75
COc1ccc(/C=C(\C)c2cc(O)cc(O)c2)cc1OC |  | 4.97 | 4.89
C/C(=C\c1ccc(O)c(O)c1)c1ccc(O)cc1 | 4.67 |  | 
COc1cc(/C=C(\C)c2ccc(C(F)(F)F)cc2)cc(OC)c1 |  | 4.49 | 
C/C(=C\c1cccc(F)c1)c1cc(O)cc(O)c1 |  | 4.98 | 
CC/C(=C\c1cc(O)cc(O)c1)c1ccc2ccccc2c1 |  | 6.77 | 5.48
CC/C(=C\c1ccc(OC)c(OC)c1)c1cc(O)cc(O)c1 |  | 5.01 | 
COc1cc(/C=C/c2ccc(O)cc2)cc(OC)c1 [PTEROSTILBENE] | 4.71 | 6.15 | 6.09
COc1ccc(/C=C/c2cc(O)cc(O)c2)cc1 [RESVERATROL 4'-METHYL ETHER] |  | 4.59 | 4.71
Oc1ccc(/C=C/c2cc(O)cc(O)c2)cc1 [RESVERATROL] | 4.79 |  | 
COc1ccc(/C=C/c2cc(OC)cc(OC)c2)cc1 [TRISMETHOXYRESVERATROL] | 4.55 |  | 
